A short description of data set [1]: Displacement of [125I]IMPY from amyloid beta (1-42) aggregates. The essentials: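 Synthetic Aβ(1–42) dissolved at 0.25 mg/mL in 10 mM sodium phosphate, 1 mM EDTA, pH 7.4, aggregated 42 h at 37 °C with gentle constant shaking. Competition against [125I]IMPY (2200 Ci/mmol, >95% radiochemical purity). Filter-bound radioactivity gamma-counted, specific binding under 15% of total. IC50 from displacement curves, Ki by Cheng-Prusoff. Mean ± SEM of 3–6 independent experiments.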

Data set [2] deals with Blood. Kind of data set: Biodistribution in ddY mouse blood at 0.5 uCi, iv after 2 mins. In kind it is ADME, organism-based. Particulars: in vivo. The essentials:
(§1)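 Normal male-unspecified ddY mice (5-week-old, 22–25 g) given radioiodinated ligand by tail-vein injection, killed at set times post-injection. Organs removed and weighed, radioactivity counted in a gamma counter. Expressed as % injected dose per gram, stomach as % injected dose per organ. Mean (s.d.) of 3–5 animals per time point.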

Data set [3] concerns Liver. Kind of data set: Biodistribution in ddY mouse liver at 0.5 uCi, iv after 2 mins. In kind it is ADME, organism-based. The note with it: in vivo. The essentials:
as §1

Data set [4] relates to Kidney. Nature of the data set: Biodistribution in ddY mouse kidney at 0.5 uCi, iv after 2 mins. The format is ADME, organism-based. Particulars: in vivo. Summed up:
as §1

The subject of data set [5] is Intestine. Kind of data set: Biodistribution in ddY mouse intestine at 0.5 uCi, iv after 2 mins. In kind it is ADME, organism-based. Particulars: in vivo. The essentials: as §1
In data set [6] the test system is Spleen. Kind of data set: Biodistribution in ddY mouse spleen at 0.5 uCi, iv after 2 mins. In kind it is ADME, organism-based. The note with it: in vivo. Summed up: as §1
The subject of data set [7] is Heart. Nature of the data set: Biodistribution in ddY mouse heart at 0.5 uCi, iv after 2 mins. In kind it is ADME, organism-based. The note with it: in vivo. The essentials: as §1
Data set [8] concerns Stomach. Nature of the data set: Biodistribution in ddY mouse stomach at 0.5 uCi, iv after 2 mins. In kind it is ADME, organism-based. The note with it: in vivo. The essentials:
as §1

Data set [9] relates to Brain. Nature of the data set: Biodistribution in ddY mouse brain at 0.5 uCi, iv after 2 mins. The format is ADME, organism-based. The note with it: in vivo. The essentials: as §1
The test system of data set [10] is Blood. Nature of the data set: Biodistribution in ddY mouse blood at 0.5 uCi, iv after 10 mins. Particulars: in vivo. The format is ADME, organism-based. The essentials:
as §1

Data set [11] has as its system Liver. Kind of data set: Biodistribution in ddY mouse liver at 0.5 uCi, iv after 10 mins. The format is ADME, organism-based. The note with it: in vivo. Summed up:
as §1

The subject of data set [12] is Kidney. Kind of data set: Biodistribution in ddY mouse kidney at 0.5 uCi, iv after 10 mins. The format is ADME, organism-based. The note with it: in vivo. The essentials:
as §1

In data set [13] the test system is Intestine. Nature of the data set: Biodistribution in ddY mouse intestine at 0.5 uCi, iv after 10 mins. In kind it is ADME, organism-based. The note with it: in vivo. Summed up: as §1
The test system of data set [14] is Spleen. Nature of the data set: Biodistribution in ddY mouse spleen at 0.5 uCi, iv after 10 mins. In kind it is ADME, organism-based. The note with it: in vivo. The essentials:
as §1

Data set [15] has as its system Pancreas. Kind of data set: Biodistribution in ddY mouse pancreas at 0.5 uCi, iv after 10 mins. The format is ADME, organism-based. Particulars: in vivo. The essentials: as §1
The subject of data set [16] is Heart. Kind of data set: Biodistribution in ddY mouse heart at 0.5 uCi, iv after 10 mins. The format is ADME, organism-based. The note with it: in vivo. The essentials:
as §1

Data set [17] concerns Stomach. Nature of the data set: Biodistribution in ddY mouse stomach at 0.5 uCi, iv after 10 mins. The format is ADME, organism-based. Particulars: in vivo. Summed up: as §1
Data set [18] relates to Brain. Nature of the data set: Biodistribution in ddY mouse brain at 0.5 uCi, iv after 10 mins. The format is ADME, organism-based. Particulars: in vivo. The essentials: as §1
The test system of data set [19] is Blood. Nature of the data set: Biodistribution in ddY mouse blood at 0.5 uCi, iv after 30 mins. The note with it: in vivo, 0.5 h. The format is ADME, organism-based. Summed up:
as §1

For data set [20], the system named is Liver. Nature of the data set: Biodistribution in ddY mouse liver at 0.5 uCi, iv after 30 mins. The format is ADME, organism-based. Particulars: in vivo, 0.5 h. The essentials:
as §1

The subject of data set [21] is Kidney. Nature of the data set: Biodistribution in ddY mouse kidney at 0.5 uCi, iv after 30 mins. Particulars: in vivo, 0.5 h. In kind it is ADME, organism-based. Summed up:
as §1

The test system of data set [22] is Intestine. Kind of data set: Biodistribution in ddY mouse intestine at 0.5 uCi, iv after 30 mins. The format is ADME, organism-based. The note with it: in vivo, 0.5 h. Summed up:
as §1

For data set [23], the system named is Spleen. Kind of data set: Biodistribution in ddY mouse spleen at 0.5 uCi, iv after 30 mins. The note with it: in vivo, 0.5 h. In kind it is ADME, organism-based. The essentials: as §1
In data set [24] the test system is Pancreas. Kind of data set: Biodistribution in ddY mouse pancreas at 0.5 uCi, iv after 30 mins. In kind it is ADME, organism-based. The note with it: in vivo, 0.5 h. Summed up:
as §1

Data set [25] deals with Heart. Kind of data set: Biodistribution in ddY mouse heart at 0.5 uCi, iv after 30 mins. In kind it is ADME, organism-based. The note with it: in vivo, 0.5 h. Summed up:
as §1

In data set [26] the test system is Stomach. Nature of the data set: Biodistribution in ddY mouse stomach at 0.5 uCi, iv after 30 mins. Particulars: in vivo, 0.5 h. The format is ADME, organism-based. The essentials:
as §1

Data set [27] relates to Brain. Kind of data set: Biodistribution in ddY mouse brain at 0.5 uCi, iv after 30 mins. The format is ADME, organism-based. The note with it: in vivo, 0.5 h. The essentials: as §1
Data set [28] deals with Blood. Kind of data set: Biodistribution in ddY mouse blood at 0.5 uCi, iv after 60 mins. The format is ADME, organism-based. The note with it: in vivo, 1 h. The essentials: as §1
The test system of data set [29] is Liver. Kind of data set: Biodistribution in ddY mouse liver at 0.5 uCi, iv after 60 mins. The format is ADME, organism-based. Particulars: in vivo, 1 h. Summed up: as §1
Data set [30] relates to Kidney. Kind of data set: Biodistribution in ddY mouse kidney at 0.5 uCi, iv after 60 mins. In kind it is ADME, organism-based. The note with it: in vivo, 1 h. Summed up:
as §1

Data set [31] has as its system Intestine. Nature of the data set: Biodistribution in ddY mouse intestine at 0.5 uCi, iv after 60 mins. In kind it is ADME, organism-based. Particulars: in vivo, 1 h. The essentials: as §1
Data set [32] has as its system Spleen. Nature of the data set: Biodistribution in ddY mouse spleen at 0.5 uCi, iv after 60 mins. Particulars: in vivo, 1 h. The format is ADME, organism-based. Summed up: as §1
Data set [33] relates to Pancreas. Nature of the data set: Biodistribution in ddY mouse pancreas at 0.5 uCi, iv after 60 mins. In kind it is ADME, organism-based. Particulars: in vivo, 1 h. Summed up: as §1
In data set [34] the test system is Heart. Nature of the data set: Biodistribution in ddY mouse heart at 0.5 uCi, iv after 60 mins. The format is ADME, organism-based. The note with it: in vivo, 1 h. Summed up: as §1
Data set [35] concerns Stomach. Nature of the data set: Biodistribution in ddY mouse stomach at 0.5 uCi, iv after 60 mins. The format is ADME, organism-based. The note with it: in vivo, 1 h. Summed up: as §1
In data set [36] the test system is Brain. Kind of data set: Biodistribution in ddY mouse brain at 0.5 uCi, iv after 60 mins. In kind it is ADME, organism-based. Particulars: in vivo, 1 h. Summed up:
as §1

Data set [37] deals with Pancreas. Nature of the data set: Biodistribution in ddY mouse pancreas at 0.5 uCi, iv after 2 mins. The format is ADME, organism-based. Particulars: in vivo. The essentials:
as §1

`CN(C)c1ccc(-c2nc(-c3ccc(I)cc3)no2)cc1`: affinity in data set [1] was put at a Ki of 15.4 nM.
Still for that read-out and setting: with `Oc1ccc(-c2nc(-c3ccc(I)cc3)no2)cc1` the figure was 47.1 nM.
In the case of `COc1ccc(-c2nc(-c3ccc(I)cc3)no2)cc1`, the Ki in data set [1] was 4.3 nM. This Ki lies about 11-fold lower than the previous one.
Turning to `CN(C)c1ccc(-c2nc(-c3ccc([125I])cc3)no2)cc1`, the Drug uptake in the data set with Blood [2] came to 5.42 % ID/g; with Liver [3], 13.94 % ID/g; in the data set with Kidney [4], 7.83 % ID/g; in the data set with Intestine [5], 1.59 % ID/g; in the data set with Spleen [6] it was 6.26 % ID/g; in the data set with Heart [7] it was 11.04 % ID/g. Besides, the Drug uptake with Stomach [8] was 1.28 % ID/organ; in the data set on Brain [9] it was 1.07 % ID/g; in the data set with Blood [10] it was 2.41 % ID/g; with Liver [11], 8.27 % ID/g; with Kidney [12], 7.67 % ID/g; in the data set with Intestine [13], 2.4 % ID/g. In addition, the Drug uptake with Spleen [14] was 4.56 % ID/g; in the data set on Pancreas [15], 3.8 % ID/g; with Heart [16], 4.81 % ID/g; in the data set on Stomach [17], 3.28 % ID/organ; in the data set on Brain [18] it was 1.45 % ID/g; with Blood [19], 1.79 % ID/g. The Drug uptake with Liver [20] is 5.89 % ID/g; in the data set with Kidney [21], 4.81 % ID/g; in the data set on Intestine [22], 4.12 % ID/g; in the data set on Spleen [23], 3.11 % ID/g; with Pancreas [24], 2.86 % ID/g; in the data set with Heart [25], 2.2 % ID/g. Moreover, the Drug uptake worked out at 4.8 % ID/organ with Stomach [26]; 2.23 % ID/g in the data set with Brain [27]; 1.56 % ID/g with Blood [28]; 5.15 % ID/g with Liver [29]; 3.31 % ID/g with Kidney [30]; 5.37 % ID/g in the data set on Intestine [31]. For the same compound, the Drug uptake in the data set on Spleen [32] was determined as 2.41 % ID/g; in the data set on Pancreas [33] it was 2.47 % ID/g; with Heart [34] it was 1.24 % ID/g; in the data set on Stomach [35] it was 5.75 % ID/organ; with Brain [36], 2.32 % ID/g; in the data set with Pancreas [37] it was 3.17 % ID/g.
On to `Nc1ccc(-c2nc(-c3ccc([125I])cc3)no2)cc1`, for which the Drug uptake with Blood [2] is given as 4.55 % ID/g; in the data set on Liver [3], 21.36 % ID/g; with Kidney [4], 8.24 % ID/g; in the data set on Intestine [5] it was 1.5 % ID/g; in the data set on Spleen [6], 6.13 % ID/g; with Heart [7] it was 9.29 % ID/g. In addition, the Drug uptake with Stomach [8] was determined as 0.92 % ID/organ; in the data set on Brain [9] it was 1.61 % ID/g; in the data set on Blood [10], 2.32 % ID/g; in the data set on Liver [11], 17.37 % ID/g; in the data set with Kidney [12], 6.94 % ID/g; with Intestine [13], 3.08 % ID/g. Besides, the Drug uptake in the data set on Spleen [14] amounted to 8.87 % ID/g; in the data set on Pancreas [15], 3.88 % ID/g; in the data set with Heart [16] it was 4.02 % ID/g; in the data set on Stomach [17], 1.7 % ID/organ; with Brain [18], 2.48 % ID/g; in the data set with Blood [19], 3.09 % ID/g. In addition, the Drug uptake in the data set on Liver [20] is 14.89 % ID/g; in the data set with Kidney [21] it was 5.86 % ID/g; in the data set on Intestine [22], 5.84 % ID/g; in the data set on Spleen [23], 6.89 % ID/g; with Pancreas [24] it was 3.36 % ID/g; in the data set on Heart [25], 3.48 % ID/g. For the same compound, the Drug uptake in the data set on Stomach [26] was determined as 4.05 % ID/organ; in the data set on Brain [27] it was 3.32 % ID/g; in the data set on Blood [28] it was 2.99 % ID/g; in the data set with Liver [29] it was 12.33 % ID/g; in the data set with Kidney [30], 5.15 % ID/g; in the data set with Intestine [31], 8.33 % ID/g. For the same compound, the Drug uptake with Spleen [32] was 5.02 % ID/g; with Pancreas [33], 2.83 % ID/g; in the data set with Heart [34], 3.51 % ID/g; with Stomach [35] it was 5.15 % ID/organ; in the data set on Brain [36], 3.29 % ID/g; in the data set with Pancreas [37], 3.69 % ID/g.

For the origin of these results see ChEMBL document CHEMBL1157526, “Development of novel beta-amyloid probes based on 3,5-diphenyl-1,2,4-oxadiazole” (Bioorg Med Chem, 2008).
